From ChEMBL document CHEMBL3091329, “Discovery of tetrahydroisoquinoline-based CXCR4 antagonists” (ACS Med Chem Lett, 2013)
Calls of active or inactive are those of the source. The calls are words filed in the database; no cut-off is given here.

What was measured:
[1] = tested on: Mus musculus; assay: Induction of WBC mobilization in Harlan C57BL/6 mouse at 5 to 20 mg/kg, sc after 6 to 8 hrs by LC/MS/MS analysis relative to control; type: functional, organism-based
Method in brief: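 Harlan mice were given a single subcutaneous dose at 5, 10 or 20 mg/kg. Blood was sampled at multiple time points over about 8 h, and each sample was used for both total circulating WBC count and plasma drug level. Counts and concentrations were plotted against time for each dose.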

[2] = Elimination half life in jugular pre-cannulated CRL Sprague-Dawley rat at 10 mg/kg, po; type: ADME, organism-based; set-up: dose 10 mg/kg, route oral; details: in vivo, read-out: beta t1/2 (converted)
[3] = Half life in rat liver microsomes at 1 uM incubated for 3 mins prior to NADPH addition by LC-MS/MS analysis; type: ADME
[4] = Intrinsic clearance in mouse liver microsomes at 1 uM incubated for 3 mins prior to NADPH addition by LC-MS/MS analysis; type: ADME, Microsome; details: 0.05 h
[5] = Aqueous solubility in PBS at 7.4 after 90 mins by nephelometric analysis; type: physicochemical; details: pH 7.4
[6] = target: T1, C-X-C chemokine receptor type 3 (Homo sapiens) (UniProt P49682); assay: Inhibition of CXCR3 (unknown origin) at 10 uM relative to control
T1 sequence (whole entry): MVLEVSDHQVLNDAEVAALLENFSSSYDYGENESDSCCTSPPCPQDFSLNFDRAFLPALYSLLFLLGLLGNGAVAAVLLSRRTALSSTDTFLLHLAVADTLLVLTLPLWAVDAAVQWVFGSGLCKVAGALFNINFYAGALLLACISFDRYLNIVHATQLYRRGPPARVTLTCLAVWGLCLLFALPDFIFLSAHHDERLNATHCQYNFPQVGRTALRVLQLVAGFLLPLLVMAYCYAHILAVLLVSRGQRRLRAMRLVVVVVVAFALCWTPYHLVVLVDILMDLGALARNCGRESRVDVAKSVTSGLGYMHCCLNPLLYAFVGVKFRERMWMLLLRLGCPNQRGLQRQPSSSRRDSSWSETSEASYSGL

[7] = target: T2, C-X-C chemokine receptor type 2 (Homo sapiens) (UniProt P25025); assay: Inhibition of CXCR2 (unknown origin) at 10 uM relative to control
T2 sequence (whole entry): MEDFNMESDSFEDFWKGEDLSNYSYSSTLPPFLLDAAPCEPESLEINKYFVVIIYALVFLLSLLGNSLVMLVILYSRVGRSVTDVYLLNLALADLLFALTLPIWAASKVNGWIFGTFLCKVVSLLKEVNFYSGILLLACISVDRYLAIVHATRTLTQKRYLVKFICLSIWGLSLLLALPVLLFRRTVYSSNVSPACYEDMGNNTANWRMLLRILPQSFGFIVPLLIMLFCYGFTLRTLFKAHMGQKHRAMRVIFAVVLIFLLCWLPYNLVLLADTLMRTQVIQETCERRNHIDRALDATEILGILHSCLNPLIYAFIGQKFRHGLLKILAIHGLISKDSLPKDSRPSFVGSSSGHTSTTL

[8] = target: T3, C-X-C chemokine receptor type 1 (Homo sapiens) (UniProt P25024); assay: Inhibition of CXCR1 (unknown origin) at 10 uM relative to control
T3 sequence (whole entry): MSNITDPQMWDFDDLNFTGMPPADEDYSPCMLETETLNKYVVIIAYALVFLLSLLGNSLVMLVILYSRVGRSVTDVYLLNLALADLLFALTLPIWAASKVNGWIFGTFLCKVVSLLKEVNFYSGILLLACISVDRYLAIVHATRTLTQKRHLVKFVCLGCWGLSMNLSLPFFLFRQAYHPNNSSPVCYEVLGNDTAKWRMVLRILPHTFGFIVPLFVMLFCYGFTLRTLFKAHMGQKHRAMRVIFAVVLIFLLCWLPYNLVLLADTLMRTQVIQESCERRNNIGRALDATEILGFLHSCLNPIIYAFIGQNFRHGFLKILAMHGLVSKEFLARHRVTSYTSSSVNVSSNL

[9] = target: T4, C-C chemokine receptor type 9 (Homo sapiens) (UniProt P51686); assay: Inhibition of CCR9 (unknown origin) at 10 uM relative to control
T4 sequence (whole entry): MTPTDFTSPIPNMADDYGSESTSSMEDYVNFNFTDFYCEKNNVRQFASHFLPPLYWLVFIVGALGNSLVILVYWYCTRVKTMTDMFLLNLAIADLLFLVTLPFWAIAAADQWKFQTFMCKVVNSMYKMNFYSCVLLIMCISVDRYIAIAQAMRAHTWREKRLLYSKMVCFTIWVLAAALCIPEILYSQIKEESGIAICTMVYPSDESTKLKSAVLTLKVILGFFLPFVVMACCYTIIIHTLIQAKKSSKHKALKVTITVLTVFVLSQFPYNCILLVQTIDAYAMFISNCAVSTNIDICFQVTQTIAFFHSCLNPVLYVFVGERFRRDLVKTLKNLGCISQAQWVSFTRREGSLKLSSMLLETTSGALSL

[10] = target: T5, C-C chemokine receptor type 7 (Homo sapiens) (UniProt P32248); assay: Inhibition of CCR7 (unknown origin) at 10 uM relative to control
T5 sequence (whole entry): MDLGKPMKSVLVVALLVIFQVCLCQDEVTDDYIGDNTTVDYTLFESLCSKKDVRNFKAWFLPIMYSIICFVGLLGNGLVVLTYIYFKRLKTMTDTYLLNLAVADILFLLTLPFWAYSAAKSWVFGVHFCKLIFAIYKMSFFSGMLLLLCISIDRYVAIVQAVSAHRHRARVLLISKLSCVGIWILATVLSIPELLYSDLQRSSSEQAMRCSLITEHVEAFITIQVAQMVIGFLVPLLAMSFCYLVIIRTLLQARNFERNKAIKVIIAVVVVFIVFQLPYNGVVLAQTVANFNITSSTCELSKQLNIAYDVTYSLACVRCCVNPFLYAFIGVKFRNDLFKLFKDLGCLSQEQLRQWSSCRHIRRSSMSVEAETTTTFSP

[11] = target: T6, C-C chemokine receptor type 3 (Homo sapiens) (UniProt P51677); assay: Inhibition of CCR3 (unknown origin) at 10 uM relative to control
T6 sequence (whole entry): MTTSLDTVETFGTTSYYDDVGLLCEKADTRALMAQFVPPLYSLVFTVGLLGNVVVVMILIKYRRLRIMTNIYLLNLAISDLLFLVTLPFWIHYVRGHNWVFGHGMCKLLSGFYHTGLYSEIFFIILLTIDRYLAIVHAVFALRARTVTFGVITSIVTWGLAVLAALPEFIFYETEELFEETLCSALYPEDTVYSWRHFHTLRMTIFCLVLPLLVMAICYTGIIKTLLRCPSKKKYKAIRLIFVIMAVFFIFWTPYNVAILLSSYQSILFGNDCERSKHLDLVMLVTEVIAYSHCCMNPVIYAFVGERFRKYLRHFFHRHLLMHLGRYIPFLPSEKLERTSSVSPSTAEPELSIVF

[12] = Cytotoxicity against human MAGI-CCR5 cells assessed as cell viability after 2 to 6 days by MTS assay; details: MAGI-CCR5 cells
[13] = target: C-X-C chemokine receptor type 4 (Homo sapiens, UniProt P61073)
Sequence of C-X-C chemokine receptor type 4 (P61073 whole entry): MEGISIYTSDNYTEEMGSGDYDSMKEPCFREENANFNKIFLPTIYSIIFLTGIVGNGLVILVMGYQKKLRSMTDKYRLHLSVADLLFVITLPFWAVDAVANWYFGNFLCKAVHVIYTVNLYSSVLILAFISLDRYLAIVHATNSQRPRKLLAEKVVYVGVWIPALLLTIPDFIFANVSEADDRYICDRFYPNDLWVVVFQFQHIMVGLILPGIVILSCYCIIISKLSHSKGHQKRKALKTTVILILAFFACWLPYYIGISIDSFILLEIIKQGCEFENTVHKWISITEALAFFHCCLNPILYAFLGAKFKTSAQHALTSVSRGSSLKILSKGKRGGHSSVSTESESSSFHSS

- half-life [2]: 6 h
- half-life at 1 µM [3]: 0.65 h
- CLH [4]: 64 µL/min/mg
- solubility kinetic at […] [5]: > 274 µM
- inhibition [6]: < 10%
- inhibition [7]: < 10%
- inhibition [8]: < 10%
- inhibition [9]: < 10%
- inhibition [10]: < 10%
- inhibition [11]: < 10%
- IC90 [13]: 240 nM
Compound: NCCCCN(C[C@H]1Cc2ccccc2CN1)[C@H]1CCCc2cccnc21
- Activity [1]: inactive
- CC50 [12]: > 10000 nM
